{"source": "paper PMC7680388", "about": "(Cell chemical biology, 2020)", "molecules": {"B1": {"name": "Rpn13Q337A/Q338A: Rpn13 double mutant defective in Uch37 activation, FLAG-tagged, expressed from plasmid (protein, UniProt Q16186 2-407, looked up, variant Q337A Q338A)", "Proteasomal ubiquitin …": "TTSGALFPSLVPGSRGASNKYLVEFRAGKMSLKGTTVTPDKRKGLVYIQQTDDSLIHFCWKDRTSGNVEDDLIIFPDDCEFKRVPQCPSGRVYVLKFKAGSKRLFFWMQEPKTDQDEEHCRKVNEYLNNPPMPGALGASGSSGHELSALGGEGGLQSLLGNMSHSQLMQLIGPAGLGGLGGLGALTGPGLASLLGSSGPPGSSSSSSSRSQSAAVTPSSTTSSTRATPAPSAPAAASATSPSPAPSSGNGASTAASPTQPIQLSDLQSILATMNVPAGPAGGQQVDLASVLTPEIMAPILANADVQERLLPYLPSGESLPQTADEIQNTLTSPQFAAALGMFSAALASGQLGPLMCQFGLPAEAVEAANKGDVEAFAKAMQNNAKPEQKEGDTKDKKDEEEDMSLD", "modifications": "FLAG tag"}}, "key": {"SK-MEL-5 cells": {"test_system": "SK-MEL-5 cells", "type": "cell-based, Homo sapiens", "conditions": "endogenous Rpn13 depleted by UTR siRNA; Fig. 6E", "procedure,_shortened": "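SK-MEL-5 endogenous Rpn13 was depleted with UTR-targeting siRNA (50 nM) for 24 h. Cells at 70–80% confluency were then transfected with 2 μg wild-type or Q337A/Q338A FLAG-Rpn13 plasmid (Omnifect) per 6-well. Test compound was given at graded concentrations for 24 h. CellTiter-Glo 2.0 luminescence was normalized to vehicle, in technical triplicate and biological duplicate, with SD reported.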"}, "Uch37": {"target": "T1, Uch37 (Homo sapiens, UniProt Q9Y5K5)", "T1 sequence (Q9Y5K5 1-329)": "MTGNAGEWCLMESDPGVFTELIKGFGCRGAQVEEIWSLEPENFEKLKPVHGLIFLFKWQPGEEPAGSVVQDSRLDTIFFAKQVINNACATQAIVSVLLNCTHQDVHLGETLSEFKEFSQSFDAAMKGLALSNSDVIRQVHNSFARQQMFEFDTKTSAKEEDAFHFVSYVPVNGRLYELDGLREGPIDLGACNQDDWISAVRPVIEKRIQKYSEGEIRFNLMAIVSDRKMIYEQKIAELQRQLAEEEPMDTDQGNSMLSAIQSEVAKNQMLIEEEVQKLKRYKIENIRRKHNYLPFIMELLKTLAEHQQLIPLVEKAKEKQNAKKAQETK", "conditions": "ref VanderLinden et al., 2015; cited from earlier work"}, "Rpn13-Uch37 interaction": {"test_system": "Rpn13-Uch37 interaction", "conditions": "ref VanderLinden et al., 2015; cited from earlier work"}}}
{"molecule": "B1", "values": [{"measurement": "viability upon expression of Rpn13 double mutant", "setting": "SK-MEL-5 cells", "value": "no significant effect on viability"}, {"measurement": "stimulation of Uch37 relative to wild-type Rpn13", "setting": "Uch37", "value": "about 30%"}, {"measurement": "effect of mutations on physical interaction with Uch37", "setting": "Rpn13-Uch37 interaction", "value": "the mutations do not affect the physical interaction of the two proteins"}]}
